Laboratory results as given in PMC12311552 (Molecular Metabolism, 2025).
One block for each compound: values may come before it. Numbered stars: 1 amine (or outer) side, 2 acyl side, 3 side chain; on linkers, the order of the positions; unused ones are H or OH. Side chains are listed from the residue outwards. Peptide text beside a SMILES is read from it. * marks the point of attachment. Cy5(nonsulfonated) = CN1C(=CC=CC=CC2=[N+](CCCCCC(=O)*)c3ccccc3C2(C)C)C(C)(C)c2ccccc21; C18 diacid = O=C(O)CCCCCCCCCCCCCCCCC(=O)*; γGlu = O=C(O)[C@H](CCC(=O)[*:2])N[*:1]; Isovaleryl = CC(C)CC(=O)*; AEEA = NCCOCCOCC(=O)O

Assays:
human NPY2R (human) = human NPY2R (human) (UniProt P49146); assay: radioligand binding
diet-induced obese mice = assay: Subchronic, repeated dose study in diet-induced obese mice; assay type: in vivo, mouse; conditions: DIO mice
male NMRI mice = assay: Acute food intake in lean mice; assay type: in vivo, mouse
How it was run: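 Males, 5 weeks old on arrival, 4/cage, lights off 3 PM, chow ad libitum. Randomised by bodyweight (n = 7–8/group) with a vehicle group (50 mM phosphate pH 7.0, 5% mannitol; 5 mL/kg). Fasted from 6 h before night, dosed SC once 1 h before dark. Hourly food intake over 24 h as % of vehicle mean. ED50 by nonlinear fit.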

[1] = system: Chow-fed male C57BL/6JRj mice; assay: 3D whole-brain imaging by light-sheet fluorescence microscopy; assay type: in vivo, mouse; conditions: single s.c. dose 100 nmol/kg; SFO, AP, ME, choroid plexus, ARH
How it was run: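 Chow-fed males (n = 8/group) got one SC dose of unlabelled test compound or a Cy5-labelled analogue (Lys10), each 100 nmol/kg, and were killed at 6 h. Competition group: unlabelled 100 nmol/kg SC at 0, 8 and 24 h, labelled analogue 1 h later, killed after 1 h. Tongue was positive control. Tissue was perfusion-fixed, cleared and light-sheet imaged, giving atlas-aligned regional mean fluorescence (CVOs, ARH).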

[2] = Pharmacokinetic study in dogs; assay type: in vivo; conditions: male, beagle, dog, plasma, sc, 5 nmol/kg
How it was run: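 Male beagles were dosed once, IV 1.25 nmol/kg (N = 2) or SC 5 nmol/kg (N = 3). Plasma was sampled at several times after dosing, stored at -20 °C, and assayed by LC-MS/MS.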

[3] = system: Diet-induced obese (DIO) male C57BL6/J mice; assay: 3D whole-brain c-Fos imaging; assay type: in vivo, mouse; conditions: 8 nmol/kg, 4 h after dosing
How it was run: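 Perfused 4 h post-dose. Brains were c-Fos immunolabelled, iDISCO+-cleared and imaged whole by light-sheet microscopy. c-Fos+ cells were atlas-mapped and counted per region, with region-wise statistics against vehicle.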

male C57BL/6JRj mice = assay: Acute gastric emptying in lean mice; assay type: in vivo, mouse
How it was run: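 Males aged 9–10 weeks were fasted 8.5 h, then a basal blood glucose sample was taken for randomisation. After a further 30 min fast they got one SC dose. At 3 h, glucose 2 g/kg plus acetaminophen 100 mg/kg was gavaged (10 mL/kg). Blood acetaminophen and glucose were measured pre-load (20 min) and at 10, 30 and 60 min post-load. Gastric emptying was read as change in acetaminophen exposure.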

cynomolgus monkeys = assay: Cardiovascular study in cynomolgus monkeys; assay type: in vivo, cynomolgus monkey; conditions: subcutaneous supratherapeutic doses
human NPY4R = human NPY4R (Homo sapiens, UniProt P50391); assay: Competitive radioligand binding, membrane preparations, 125I-PP; conditions: up to 1 μM
[4] = Pharmacokinetic study in mice; assay type: in vivo; conditions: male, NMRI, mouse, plasma, sc, 30 nmol/kg
How it was run: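 Male NMRI mice got a single dose of 30 nmol/kg, IV (N = 2) or SC (N = 3), in 50 mM phosphate pH 7.0 with 5% mannitol at 5 mL/kg. Plasma was sampled at several times after dosing, stored at -20 °C, and quantified by LC-MS/MS.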

human NPY1R = target: T1, human NPY1R (Homo sapiens, UniProt P25929); assay: Competitive radioligand binding, membrane preparations, 125I-PYY1–36; conditions: up to 1 μM
T1 sequence (P25929 1-384): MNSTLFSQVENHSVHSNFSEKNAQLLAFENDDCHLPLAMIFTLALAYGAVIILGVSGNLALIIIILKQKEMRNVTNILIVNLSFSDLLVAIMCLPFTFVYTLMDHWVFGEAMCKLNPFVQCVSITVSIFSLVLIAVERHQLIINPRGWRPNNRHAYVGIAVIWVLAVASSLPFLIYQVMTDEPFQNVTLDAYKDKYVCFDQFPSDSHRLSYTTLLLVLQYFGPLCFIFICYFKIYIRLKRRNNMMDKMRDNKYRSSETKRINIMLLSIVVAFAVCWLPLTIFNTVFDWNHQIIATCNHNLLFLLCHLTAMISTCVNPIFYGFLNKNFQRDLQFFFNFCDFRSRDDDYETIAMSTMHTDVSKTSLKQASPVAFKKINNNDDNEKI

Sequence of human NPY4R (P50391 whole entry): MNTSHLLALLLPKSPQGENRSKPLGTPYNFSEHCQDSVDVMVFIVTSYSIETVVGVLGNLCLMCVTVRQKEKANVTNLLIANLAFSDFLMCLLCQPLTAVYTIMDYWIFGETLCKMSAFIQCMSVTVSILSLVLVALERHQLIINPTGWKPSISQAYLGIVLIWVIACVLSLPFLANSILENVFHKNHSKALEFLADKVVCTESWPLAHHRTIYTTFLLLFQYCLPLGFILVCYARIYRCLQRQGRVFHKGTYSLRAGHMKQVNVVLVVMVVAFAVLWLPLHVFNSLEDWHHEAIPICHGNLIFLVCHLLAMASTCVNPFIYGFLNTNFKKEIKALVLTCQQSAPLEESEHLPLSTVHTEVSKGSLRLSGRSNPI
Sequence of human NPY2R (human) (P49146 whole entry): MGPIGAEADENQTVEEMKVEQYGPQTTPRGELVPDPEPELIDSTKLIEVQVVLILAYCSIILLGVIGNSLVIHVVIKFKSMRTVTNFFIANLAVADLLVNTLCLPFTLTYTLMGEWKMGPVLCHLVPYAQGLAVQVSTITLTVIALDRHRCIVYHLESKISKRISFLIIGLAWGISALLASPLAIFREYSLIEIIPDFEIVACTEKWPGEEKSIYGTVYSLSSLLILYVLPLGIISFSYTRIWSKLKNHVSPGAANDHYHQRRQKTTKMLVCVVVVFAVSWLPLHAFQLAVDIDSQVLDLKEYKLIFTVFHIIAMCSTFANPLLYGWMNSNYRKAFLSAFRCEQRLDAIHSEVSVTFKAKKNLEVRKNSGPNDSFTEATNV

- Ki (human NPY2R (human)): 820 pM
Compound: BI 1820237 (peptide)

Compound: survodutide [reference compound]
- bodyweight lowering versus baseline (diet-induced obese mice; after 28 days, survodutide 7.5 nmol/kg): 17%
- bodyweight lowering compared with the vehicle group (diet-induced obese mice; after 28 days, survodutide 7.5 nmol/kg alone or with 1 nmol/kg BI 1820237): 21%
- lean mass (diet-induced obese mice; survodutide alone, or with 3 nmol/kg BI 1820237 at study start or 1 nmol/kg at Day 8): No significant change

Compound: CC[C@H](C)[C@H](NC(=O)[C@H](CCC(=O)O)NC(=O)[C@H](CCC(=O)O)NC(=O)[C@@H]1CCCN1C(=O)[C@H](CO)NC(=O)[C@H](C)NC(=O)[C@H](CC(=O)O)NC(=O)[C@H](CCCCNC(=O)CCCCC[N+]1=C(C=CC=CC=C2N(C)c3ccccc3C2(C)C)C(C)(C)c2ccccc21)NC(=O)[C@H](CCC(=O)O)NC(=O)[C@@H]1CCCN1C(=O)[C@H](CCCCNC(=O)COCCOCCNC(=O)COCCOCCNC(=O)CC[C@H](NC(=O)CCCCCCCCCCCCCCCCC(=O)O)C(=O)O)NC(=O)[C@H](C)NC(=O)[C@@H]1CCCN1C(=O)[C@H](C)NC(=O)CC(C)C)C(=O)N[C@@H](CCC(N)=O)C(=O)N[C@@H](CCCNC(=N)N)C(=O)N[C@@H](Cc1ccc(O)cc1)C(=O)N[C@@H](Cc1ccc(O)cc1)C(=O)N[C@H](C(=O)N[C@@H](CO)C(=O)N[C@@H](CC(C)C)C(=O)N[C@@H](CCCNC(=N)N)C(=O)N[C@@H](Cc1c[nH]cn1)C(=O)N[C@@H](Cc1ccc(O)cc1)C(=O)N[C@@H](Cc1ccc(O)cc1)C(=O)N[C@@H](CC(N)=O)C(=O)N[C@@H](Cc1c[nH]c2ccccc12)C(=O)N[C@@H](CC(C)C)C(=O)N[C@H](C(=O)N[C@@H](CCCNC(=N)N)C(=O)N[C@@H](CCC(N)=O)C(=O)N[C@@H](CCCNC(=N)N)C(=O)N[C@@H](Cc1ccc(O)cc1)C(N)=O)[C@@H](C)O)C(C)C [BI 3005788] (Isovaleryl-APAK([AEEA-AEEA-γGlu-C18 diacid])PEK(Cy5(nonsulfonated))DASPEEIQRYYVSLRHYYNWLTRQRY-NH2; N-terminus and C-terminus assumed)
- lowering of food intake up to 6 h post-dosing (male NMRI mice; acute dose 100 nmol/kg, Fig. S3a–b): comparable with BI 1820237 dosed at 30 nmol/kg
- fluorescence signal distribution in the mouse brain [1]: accumulated in 5 circumventricular organs

- MRT [2]: 103 h
- binding to human NPY subtype 4 (human NPY4R): no binding was detected
- Tmax [4]: 3 h
- binding to human NPY subtype 1 (human NPY1R): no binding was detected
Compound: CC[C@H](C)[C@H](NC(=O)[C@H](CCC(=O)O)NC(=O)[C@H](CCC(=O)O)NC(=O)[C@@H]1CCCN1C(=O)[C@H](CO)NC(=O)[C@H](C)NC(=O)[C@H](CC(=O)O)NC(=O)[C@H](CCC(=O)O)NC(=O)[C@H](CCC(=O)O)NC(=O)[C@@H]1CCCN1C(=O)[C@H](CCCCNC(=O)COCCOCCNC(=O)COCCOCCNC(=O)CC[C@H](NC(=O)CCCCCCCCCCCCCCCCC(=O)O)C(=O)O)NC(=O)[C@H](C)NC(=O)[C@@H]1CCCN1C(=O)[C@H](C)NC(=O)CC(C)C)C(=O)N[C@@H](CCC(N)=O)C(=O)N[C@@H](CCCNC(=N)N)C(=O)N[C@@H](Cc1ccc(O)cc1)C(=O)N[C@@H](Cc1ccc(O)cc1)C(=O)N[C@H](C(=O)N[C@@H](CO)C(=O)N[C@@H](CC(C)C)C(=O)N[C@@H](CCCNC(=N)N)C(=O)N[C@@H](Cc1c[nH]cn1)C(=O)N[C@@H](Cc1ccc(O)cc1)C(=O)N[C@@H](Cc1ccc(O)cc1)C(=O)N[C@@H](CC(N)=O)C(=O)N[C@@H](Cc1c[nH]c2ccccc12)C(=O)N[C@@H](CC(C)C)C(=O)N[C@H](C(=O)N[C@@H](CCCNC(=N)N)C(=O)N[C@@H](CCC(N)=O)C(=O)N[C@@H](CCCNC(=N)N)C(=O)N[C@@H](Cc1ccc(O)cc1)C(N)=O)[C@@H](C)O)C(C)C [BI 1820237]
- Emax, inhibition of food intake over 24 h (male NMRI mice; at the maximal tested dose of 100 nmol/kg): ~85%
- ED50, inhibition of food intake over 24 h (male NMRI mice; single subcutaneous dose): 14 nmol/kg
- whole-brain c-Fos expression compared with vehicle [3]: little or no difference
- ED50, reduction of gastric emptying (male C57BL/6JRj mice; lean mice, single dose, acetaminophen exposure): ~2 nmol/kg
- Glucose excursion (male C57BL/6JRj mice; oral glucose 2 g/kg, same experiment): not affected
- emesis (cynomolgus monkeys): induced emesis
- weight of the epididymal adipose tissue compared with the vehicle group (diet-induced obese mice; study end, BI 1820237 1 nmol/kg alone or with survodutide 7.5 nmol/kg): did not reduce
- food intake reduction on Day 1, 24 h post-dosing (diet-induced obese mice; 3 nmol/kg once daily s.c.): 18%
- food intake reduction on Day 1, 24 h post-dosing (diet-induced obese mice; 10 nmol/kg once daily s.c.): 59%
- maximal bodyweight-lowering effect (reduction) (diet-induced obese mice; 30 nmol/kg at Day 5 of dosing): 9%
- food intake reduction on Day 1, 24 h post-dosing (diet-induced obese mice; 30 nmol/kg once daily s.c.): 71%
- bodyweight reduction at the end of the study (non-significant) (diet-induced obese mice; 30 nmol/kg once daily, 4 weeks): 2%
- food intake after 4–5 days of dosing (diet-induced obese mice; 100 nmol/kg once daily): higher than the food intake in the vehicle group
- food intake reduction on Day 1, 24 h post-dosing (diet-induced obese mice; 100 nmol/kg once daily s.c.): 56%
- food intake after 4–5 days of dosing (diet-induced obese mice; 3, 10 and 30 nmol/kg once daily): returned to the level of the vehicle-treated group
- effect on bodyweight at the end of the study (diet-induced obese mice; other doses (3, 10, 100 nmol/kg) once daily, 4 weeks): no effect
